The source of these data is ChEMBL document CHEMBL1129335, “Synthesis and structure-activity relationships of 2-substituted D-tryptophan-containing peptidic endothelin receptor antagonists: importance of the C-2 substituent of the D-tryptophan residue for endothelin A and B receptor subtype selectivity” (J Med Chem, 1996).

Test [1] concerns the target T1, Endothelin receptor type B (Sus scrofa, UniProt P35463).
T1 sequence (P35463 whole entry): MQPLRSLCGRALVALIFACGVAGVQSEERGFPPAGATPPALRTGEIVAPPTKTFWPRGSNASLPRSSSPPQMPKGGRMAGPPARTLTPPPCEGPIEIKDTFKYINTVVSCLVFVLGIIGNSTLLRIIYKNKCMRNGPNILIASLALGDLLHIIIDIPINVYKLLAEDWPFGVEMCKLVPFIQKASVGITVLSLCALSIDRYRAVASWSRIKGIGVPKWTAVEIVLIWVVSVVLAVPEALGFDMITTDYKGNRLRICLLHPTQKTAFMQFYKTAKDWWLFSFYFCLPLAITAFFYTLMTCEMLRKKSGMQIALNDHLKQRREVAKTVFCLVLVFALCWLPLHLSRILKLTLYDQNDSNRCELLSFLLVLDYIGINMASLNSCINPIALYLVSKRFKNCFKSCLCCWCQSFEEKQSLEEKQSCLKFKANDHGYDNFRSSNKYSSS
Nature of the test: Binding affinity towards endothelin B receptor in porcine cerebellum membranes. In kind it is cell membranes, Membrane. The procedure, abridged:
(§1)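 Competitive binding in porcine membranes: aortic smooth muscle for ETA and cerebellum for ETB, run by a previously reported method. Variation was generally within 10%.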

In test [2] the target is T2, Endothelin receptor type B (Homo sapiens, UniProt P24530).
T2 sequence (P24530 whole entry): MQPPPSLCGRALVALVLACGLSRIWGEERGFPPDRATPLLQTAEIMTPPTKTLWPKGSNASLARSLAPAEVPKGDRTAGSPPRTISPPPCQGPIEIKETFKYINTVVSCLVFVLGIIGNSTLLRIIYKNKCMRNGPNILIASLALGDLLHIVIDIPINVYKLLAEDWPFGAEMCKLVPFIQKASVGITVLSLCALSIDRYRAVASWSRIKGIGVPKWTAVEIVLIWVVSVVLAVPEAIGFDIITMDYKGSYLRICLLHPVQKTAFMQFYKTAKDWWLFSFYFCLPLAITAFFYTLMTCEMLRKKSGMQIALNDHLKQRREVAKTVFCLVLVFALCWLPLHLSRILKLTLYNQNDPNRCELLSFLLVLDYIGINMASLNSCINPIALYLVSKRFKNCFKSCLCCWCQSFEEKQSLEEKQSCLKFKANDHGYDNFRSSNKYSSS
Put plainly: Binding affinity towards Endothelin B receptor in human girardi heart cell membranes. The procedure, abridged:
(§2)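 Membrane binding assay on human receptors. ETA came from the neuroblastoma-derived line SK-N-MC and ETB from Girardi heart cells. Inhibition was expressed as IC50.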

The target of test [3] is T3, Endothelin-1 receptor (Sus scrofa, UniProt Q29010).
T3 sequence (Q29010 whole entry): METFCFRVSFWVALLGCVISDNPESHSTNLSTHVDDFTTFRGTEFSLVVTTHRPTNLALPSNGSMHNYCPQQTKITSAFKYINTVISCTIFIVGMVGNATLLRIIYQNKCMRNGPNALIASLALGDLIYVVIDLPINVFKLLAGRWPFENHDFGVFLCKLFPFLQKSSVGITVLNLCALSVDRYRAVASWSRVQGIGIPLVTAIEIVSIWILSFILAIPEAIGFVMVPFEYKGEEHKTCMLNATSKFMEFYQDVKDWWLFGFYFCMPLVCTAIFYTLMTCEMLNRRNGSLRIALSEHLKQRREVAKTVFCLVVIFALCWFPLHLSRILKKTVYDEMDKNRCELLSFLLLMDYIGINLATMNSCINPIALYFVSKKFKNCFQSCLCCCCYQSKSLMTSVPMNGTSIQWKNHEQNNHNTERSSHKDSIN
Nature of the test: Binding affinity towards endothelin A receptor in porcine aortic smooth muscle membranes. In short, it runs like this: as §1

In test [4] the target is T4, Endothelin-1 receptor (Homo sapiens, UniProt P25101).
T4 sequence (P25101 whole entry): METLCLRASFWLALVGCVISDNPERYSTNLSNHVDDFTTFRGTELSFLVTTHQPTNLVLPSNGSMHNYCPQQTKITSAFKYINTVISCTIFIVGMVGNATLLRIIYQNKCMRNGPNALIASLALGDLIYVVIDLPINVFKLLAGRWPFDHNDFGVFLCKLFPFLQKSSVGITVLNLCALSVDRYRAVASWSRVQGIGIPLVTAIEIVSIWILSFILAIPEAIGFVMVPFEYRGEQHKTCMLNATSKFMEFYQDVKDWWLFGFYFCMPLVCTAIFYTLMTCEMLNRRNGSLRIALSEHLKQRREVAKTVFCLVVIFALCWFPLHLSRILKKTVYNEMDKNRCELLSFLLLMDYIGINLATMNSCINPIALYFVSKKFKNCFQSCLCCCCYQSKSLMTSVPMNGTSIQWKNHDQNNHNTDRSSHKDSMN
Nature of the test: Binding affinity towards Endothelin A receptor in human neuroblastoma-derived cell line SK-N-MC membranes. In kind it is cell-based. In short, it runs like this: as §2

A short description of test [5]: Ability to antagonize ET-A mediated vasoconstrictor activity in isolated porcine coronary arteries. In kind it is functional. As to conditions: read-out: pA2 (converted). In short, it runs like this: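 Isolated porcine coronary artery rings were contracted with ET-1, an ETA-mediated response, following a reported method. Antagonism was quantified as a pA2 value.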

Test [6] can be described thus: Ability to antagonize ET-1 mediated constriction in rabbit pulmonary arteries. The format is functional, Oryctolagus cuniculus.
Test [7] deals with T2, Endothelin receptor type B. Nature of the test: Binding affinity rowards Endothelin B receptor in human girardi heart cell membranes. The procedure, abridged:
as §2

Test [8] in a line: Antagonistic activity against Endothelin B receptor by BQ-3020 induced constriction in isolated rabbit pulmonary arteries. The format is functional. As to conditions: Oryctolagus cuniculus; read-out: pA2 (converted). In short, it runs like this: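 Isolated rabbit pulmonary arteries were contracted with the ETB-selective agonist BQ-3020, following a previously reported protocol. Antagonist potency was given as pA2.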

Test [9] can be described thus: Inhibitory activity against ET 1 induced calcium increase in human Girardi heart cells. The format is functional, cell-based. In short, it runs like this: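 Intracellular Ca2+ rise in intact human Girardi heart cells was induced by ET-1, run by a reported method. Inhibition was expressed as IC50. Compounds were also applied alone at 100 µM to check for any rise in [Ca2+]i.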

What is called IC50 is the concentration needed to halve the response being measured. The pA2 is the negative logarithm of the molar antagonist concentration that doubles the agonist concentration needed for the same response. A low value points to a weaker antagonist. In the case of `O=C(O)C[C@H]1NC(=O)[C@@H](Cc2c(Br)[nH]c3ccccc23)NC(=O)[C@H](C2CC2)NC(=O)[C@@H](C2CCCC2)NC(=O)[C@@H]2CCCN2C1=O`, the IC50 in [1] amounted to 15 nM; in test [2] (heart), 29 nM; at Endothelin-1 receptor [3], 4.9 nM; at Endothelin-1 receptor [4] (sk-n-mc) it was 8.6 nM. Further, the Kb in test [5] was 31.6 nM. The same compound yielded a pA2 in test [6] of 5.7.

On to `Cc1[nH]c2ccccc2c1C[C@H]1NC(=O)[C@H](C2CC2)NC(=O)[C@@H](C2CCCC2)NC(=O)[C@@H]2CCCN2C(=O)[C@@H](CC(=O)O)NC1=O`, for which the IC50 turned out to be 59 nM in [1], 130 nM in test [2] (heart), 1.8 nM on Endothelin-1 receptor [3] and 2.9 nM at Endothelin-1 receptor [4] (sk-n-mc).

For `CCSCC(NC(=O)[C@@H](Cc1c(Br)[nH]c2ccccc12)NC(=O)C(CC(C)C)NC(=O)N1[C@H](C)CCC[C@@H]1C)C(=O)O` (some centres undefined), the half-inhibitory concentration (IC50) came to 1.8 nM in test [1], 3.6 nM in test [7], 1.9 nM at Endothelin-1 receptor [3] and 6.4 nM at Endothelin-1 receptor [4].

Take `CCCCC(NC(=O)[C@@H](Cc1c(C#N)[nH]c2ccccc12)NC(=O)C(NC(=O)N1[C@H](C)CCC[C@@H]1C)C(C)C)C(=O)O` (some centres undefined): the IC50 in test [1] amounted to 2.3 nM; in test [2], 5 nM; at Endothelin-1 receptor [4], 2400 nM; in [9] it was 4 nM. For the same compound, the Kb in test [8] is 3.16 nM.

Consider `CSCCC(NC(=O)[C@@H](Cc1c(C)[nH]c2ccccc12)NC(=O)C(NC(=O)N1[C@H](C)CCC[C@@H]1C)C1CC1)C(=O)O` (some centres undefined), for which the IC50 was determined as 2.9 nM in test [1], 4 nM in test [2], 1 nM on Endothelin-1 receptor [3] and 3 nM on Endothelin-1 receptor [4].

As to `CCCCC(NC(=O)[C@@H](Cc1c(Br)[nH]c2ccccc12)NC(=O)C(NC(=O)N1[C@H](C)CCC[C@@H]1C)C1CC1)C(=O)O` (some centres undefined), the IC50 is 0.81 nM in test [1], 1.1 nM in test [2], 3.8 nM at Endothelin-1 receptor [3] and 13 nM on Endothelin-1 receptor [4]. Besides, the Kb in [5] is 12.6 nM. Also, in test [6], the pA2 is recorded as 6.4.
